27 compounds from ChEMBL document CHEMBL4382227, “Optimization and preclinical evaluation of novel histamine H3receptor ligands: Acetyl and propionyl phenoxyalkyl piperazine derivatives” (Bioorg Med Chem, 2018) can be followed below.

What is called pKi is the negative decadic logarithm of the Ki, by convention in mol/L.

pKi: −log10 of the molar value. Activity calls are given as the source filed them. No cut-off for these calls is given here. Bounds are passed on as bounds.

For one data set, the target named is Histamine H3 receptor (Homo sapiens, UniProt Q9Y5N1). Briefly: Displacement of [3H]N-alpha-methylhistamine from full length recombinant human H3R expressed in HEK293 cell membranes after 90 mins by beta scintillation counting method. The method, boiled down:
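Frozen crude membranes from HEK-293 cells stably expressing full-length human H3R were incubated 90 min at RT with shaking, with [3H]Nα-methylhistamine (2 nM; KD 3.08 nM) and 5–11 concentrations of test compound between 0.01 nM and 10 μM. Nonspecific binding was defined with pitolisant 10 μM. Samples were filtered on PEI-treated GF/B filters and washed with ice-cold water. Ki was derived from IC50 by Cheng-Prusoff; ≥3 experiments, each in at least duplicate.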
(In general: Displacement assays read how much labelled ligand stays bound in the presence of the test substance.)

Data set [1] deals with HepG2. The data set can be described thus: Induction of phospholipidosis in human HepG2 cells assessed as increase in number of cellular lysosomes at 50 uM after 72 hrs by LYSO-ID Red and Hoechst 33342 staining based fluorescence microscopic method. Conditions: hepg2, 72 h. In kind it is cell-based.
Data set [2] concerns Rattus norvegicus. Briefly: Protection against development of overweight in Wistar rat fed with palatable feed assessed as decrease in peritoneal fat at 3 mg/kg, ip once daily for 14 days measured on day 15. In kind it is functional, organism-based.
The nature of data set [3]: Toxicity in CD-1 mouse assessed as effect on spontaneous activity by measuring decrease in locomotor activity at 5 mg/kg, ip measured at 30 mins post dose for 20 mins. The class given is organism-based. Conditions: in vivo. The method, boiled down: (§1)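 Male CD-1 mice (20–22 g) were placed in the activity cage immediately after i.p. dosing. Distance travelled was recorded from 30 min post-dose over 20 min. Groups had 6–8 animals.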

The nature of data set [4]: Toxicity in CD-1 mouse assessed as effect on spontaneous activity by measuring decrease in locomotor activity at 3 mg/kg, ip measured at 30 mins post dose for 20 mins. The class given is organism-based. The following applies: in vivo. The essentials: as §1
The subject of data set [5] is Rattus norvegicus. Briefly: Protection against development of overweight in Wistar rat fed with palatable feed assessed as weight gain at 3 mg/kg, ip once daily for 14 days measured on day 9 during compound dosing relative to control. In kind it is functional. The method, boiled down: (§2)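 Male Wistar rats (initial 160–180 g), housed in pairs, given palatable diet (peanuts, condensed milk, milk chocolate with hazelnuts, Greek cheese) and dosed i.p. once daily in the morning for 14 days in 1% Tween 80; controls were vehicle on palatable or standard diet. Food intake was recorded three times per week and body weight daily before dosing. Results are mean ± SEM, n = 6; two-way ANOVA with Bonferroni.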

The test system of data set [6] is Rattus norvegicus. The data set can be described thus: Protection against development of overweight in Wistar rat fed with palatable feed assessed as weight gain at 3 mg/kg, ip once daily for 14 days measured on day 14 during compound dosing relative to control. In kind it is functional. The essentials: as §2
In data set [7] the test system is Rattus norvegicus. Briefly: Protection against development of overweight in Wistar rat fed with preferantial feed assessed as decrease in weight gain at 3 mg/kg, ip once daily for 14 days measured daily during compound dosing. In kind it is functional, organism-based. The method, boiled down: as §2
Data set [8] deals with Rattus norvegicus. Briefly: Protection against development of overweight in Wistar rat fed with palatable feed assessed as decrease in weight gain at 1 mg/kg, ip once daily for 14 days measured daily during compound dosing. In kind it is functional, organism-based. The method, boiled down:
as §2

Data set [9] has as its system Rattus norvegicus. The data set can be described thus: Anorectic activity in Wistar rat fed with palatable diet assessed as reduction in amount of calories consumed at 3 mg/kg, ip once daily for 14 days. The class given is functional, organism-based. The method, boiled down:
as §2

Data set [10] relates to Rattus norvegicus. The data set can be described thus: Protection against hyperglycemia in Wistar rat fed with palatable feed assessed as decrease in plasma glucose level at 3 mg/kg, ip once daily for 14 days by spectrophotometric method. In kind it is functional, organism-based. The essentials:
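On day 15, plasma was taken from the left carotid artery 20 min after i.p. heparin (1000 j/rat) and thiopental (70 mg/kg b.w.), and peritoneal fat was weighed. Glucose was measured by an enzymatic colorimetric test read at 500 nm. Rats had been on palatable diet with daily i.p. dosing in 1% Tween 80 for 14 days.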

Data set [11] is described as follows: Toxicity in Wistar rat fed with palatable diet assessed as effect on spontaneous activity by measuring induction of sedation at 3 mg/kg, ip for 13 days measured on day 1 and 13 at 24 hrs post dose. The class given is organism-based. Conditions: in vivo. The essentials: (§3)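 Wistar rats on palatable diet, housed in pairs in home cages, received daily i.p. dosing. Spontaneous activity was recorded by an RFID system for 24 h after dosing on days 1 and 13. Results are mean ± SEM, n = 6; multiple t-test.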

Data set [12] in a line: Toxicity in Wistar rat fed with palatable diet assessed as effect on spontaneous activity by measuring induction of hyperlocomotion at 3 mg/kg, ip for 13 days measured on day 1 and 13 at 24 hrs post dose. The class given is organism-based. Conditions: in vivo. The method, boiled down:
as §3

A short description of data set [13]: Metabolic stability in human liver microsomes assessed as parent compound remaining after 120 mins by UPLC analysis. In kind it is ADME, Microsome. Conditions: read-out: Stability.
Data set [14] deals with HepG2. The data set can be described thus: Cytotoxicity against human HepG2 cells assessed as decrease in cell viability at 10 to 100 uM by MTS assay relative to control. In kind it is cell-based. Conditions: hepg2, 100 µM. The essentials:
(§4)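 HepG2 hepatoma cells; viability read by MTS at 490 nm against untreated negative control. Doxorubicin and CCCP served as reference toxins. One-way ANOVA with Bonferroni.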
(In general: Formazan colour is commonly taken as a measure of viable cells.)

The test system of data set [15] is HepG2. Briefly: Cytotoxicity against human HepG2 cells assessed as decrease in cell viability at 1 uM by MTS assay relative to control. The following applies: hepg2, 1 µM. In kind it is cell-based. The essentials: as §4
The subject of data set [16] is HepG2. Briefly: Cytotoxicity against human HepG2 cells assessed as decrease in cell viability at 10 uM by MTS assay relative to control. In kind it is cell-based. Conditions: hepg2, 10 µM. The essentials: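 HepG2 human hepatoma cells (ATCC HB-8065) were exposed to the test compound at concentrations that included 10 and 100 μM. Viability was read by the MTS assay at 490 nm absorbance and expressed relative to an untreated negative control. Doxorubicin and CCCP served as reference toxins. Significance was tested by one-way ANOVA with Bonferroni's comparison test.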

Data set [17] has as its system Rattus norvegicus. The data set can be described thus: Protection against development of overweight in Wistar rat fed with palatable feed assessed as decrease in weight gain at 3 mg/kg, ip once daily for 14 days. In kind it is functional, organism-based. The method, boiled down: as §2

Chain of Histamine H3 receptor (Q9Y5N1 whole entry): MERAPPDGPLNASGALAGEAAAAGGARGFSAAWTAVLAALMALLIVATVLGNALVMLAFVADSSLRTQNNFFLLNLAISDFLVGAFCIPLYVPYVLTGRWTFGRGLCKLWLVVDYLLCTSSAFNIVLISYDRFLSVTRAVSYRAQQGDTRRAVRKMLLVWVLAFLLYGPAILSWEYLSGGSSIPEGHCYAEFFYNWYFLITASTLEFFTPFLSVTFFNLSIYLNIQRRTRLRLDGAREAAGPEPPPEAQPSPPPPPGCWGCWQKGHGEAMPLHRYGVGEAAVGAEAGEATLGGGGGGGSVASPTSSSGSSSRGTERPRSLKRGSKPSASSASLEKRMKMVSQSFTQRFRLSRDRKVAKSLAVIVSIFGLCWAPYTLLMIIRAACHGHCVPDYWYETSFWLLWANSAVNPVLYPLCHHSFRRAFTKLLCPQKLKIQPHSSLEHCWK

For `CC(=O)c1ccc(OCCCN2CCN(C(=O)C3CCCO3)CC2)cc1` (centres undefined), the pKi at Histamine H3 receptor is 5.31.

For the compound `CC(=O)c1ccc(OCCCCN2CCN(c3ccncc3)CC2)cc1`, the pKi on Histamine H3 receptor was 6.94.

As for `CC(=O)c1ccc(OCCCN2CCN(c3ncccn3)CC2)cc1`, the pKi at Histamine H3 receptor was 5.61.

As for `CC(=O)N1CCN(c2ccc(OCC3COC(Cn4ccnc4)(c4ccc(Cl)cc4Cl)O3)cc2)CC1` (centres undefined) [KETOCONAZOLE], in the data set on HepG2 [1], the Activity result is “Toxic”.

Take `CCC(=O)c1ccc(OCCCCN2CCN(c3ccncc3)CC2)cc1`: the pKi on Histamine H3 receptor was 7.81.

For `CCC(=O)c1ccc(OCCCN2CCN(C(=O)C3CCCO3)CC2)cc1` (centres undefined), the pKi at Histamine H3 receptor was 5.86.

Take `CC(=O)c1ccc(OCCCCN2CCN(c3ccccn3)CC2)cc1`: the pKi on Histamine H3 receptor was 5.43.

As for `CCC(=O)c1ccc(OCCCN2CCN(c3ncccn3)CC2)cc1`, on Histamine H3 receptor, the pKi was 5.76.

As for `CCC(=O)c1ccc(OCCCCN2CCN(c3cnccn3)CC2)cc1`, the pKi on Histamine H3 receptor is 5.39.

As to `CCC(=O)c1ccc(OCCCN2CCN(c3cccnc3)CC2)cc1`, the pKi on Histamine H3 receptor was 6.72.

Take `CCC(=O)c1ccc(OCCCCN2CCN(c3ncccn3)CC2)cc1`: the pKi on Histamine H3 receptor is 5.44.

For `CC(=O)c1ccc(OCCCN2CCN(c3cnccn3)CC2)cc1`, on Histamine H3 receptor, the pKi is 5.64.

`CC(=O)c1ccc(OCCCCN2CCN(c3cnccn3)CC2)cc1`: on Histamine H3 receptor, the pKi was 5.91.

For the compound `CCC(=O)c1ccc(OCCCCN2CCN(C(=O)C3CCCO3)CC2)cc1` (centres undefined), on Histamine H3 receptor, the pKi is < 5.00.

For the compound `CCC(=O)c1ccc(OCCCCN2CCN(c3ccccn3)CC2)cc1`, the pKi at Histamine H3 receptor was 5.84.

Regarding `CC(=O)c1ccc(OCCCCN2CCN(c3ncccn3)CC2)cc1`, the pKi on Histamine H3 receptor was 5.79.

For the compound `CC(=O)c1ccc(OCCCN2CCN(c3ccncc3)CC2)cc1`, the result with Rattus norvegicus [2], in the data set with Rattus norvegicus [7], in the data set with Rattus norvegicus [9] and in the data set on Rattus norvegicus [10] was Active. On Histamine H3 receptor, the negative logarithm of the Ki (pKi) is 7.99. Further, the Activity entry is “Toxic” in [3]; “Non-Toxic” in data set [4]; 8.64% in the data set on Rattus norvegicus [5]; 7.89% in the data set with Rattus norvegicus [6]; “Non-Toxic” in [11]; “Non-Toxic” in [12]. Further, the values for the Activity in the data set with HepG2 [14] and in the data set with HepG2 [1] were 10% and “Non-Toxic”, respectively. The outcome with Rattus norvegicus [8] was inactive. Further, the remaining at 2 h in data set [13] was determined as 91.3%.

As to `CCC(=O)c1ccc(OCCCCN2CCN(c3cccnc3)CC2)cc1`, the pKi at Histamine H3 receptor is 5.86.

In the case of `COc1cccc2c1C(=O)c1c(O)c3c(c(O)c1C2=O)C[C@@](O)(C(=O)CO)C[C@@H]3O[C@H]1C[C@H](N)[C@H](O)[C@H](C)O1` [DOXORUBICIN], in the data set on HepG2 [15], the Activity is on record as > 50%.

As for `CC(=O)c1ccc(OCCCCN2CCN(c3cccnc3)CC2)cc1`, at Histamine H3 receptor, the pKi is 6.04.

`N#CC(C#N)=NNc1cccc(Cl)c1` [CARBONYL CYANIDE M-CHLOROPHENYLHYDRAZONE]: the Activity with HepG2 [16] is > 50%.

As to `CC(=O)c1ccc(OCCCN2CCN(c3ccccn3)CC2)cc1`, on Histamine H3 receptor, the pKi was 6.50.

Turning to `CCC(=O)c1ccc(OCCCN2CCN(c3cnccn3)CC2)cc1`, on Histamine H3 receptor, the pKi is 5.47.

Regarding `CC(=O)c1ccc(OCCCN2CCN(c3cccnc3)CC2)cc1`, the negative logarithm of the Ki (pKi) at Histamine H3 receptor was 6.30.

With `CCC(=O)c1ccc(OCCCN2CCN(c3ccncc3)CC2)cc1`, at Histamine H3 receptor, the pKi was 8.28. For the same compound, the Activity entry in data set [3] is “Toxic”; in [4] it was “Non-Toxic”. Besides, in the data set with Rattus norvegicus [17], the result was inactive.

With `CCC(=O)c1ccc(OCCCN2CCN(c3ccccn3)CC2)cc1`, on Histamine H3 receptor, the pKi was 6.42.

As to `CC(=O)c1ccc(OCCCCN2CCN(C(=O)C3CCCO3)CC2)cc1` (centres undefined), on Histamine H3 receptor, the negative logarithm of the Ki (pKi) is < 5.00.
